# Active and inactive are the calls of the source. The rule behind the calls is not given here.
# Columns and labels:
# Type in all cases: functional, organism-based
# [1] = system: Carnation latent virus; assay: Antiviral activity against Carnation latent virus infected compound-treated sap in Saponaria vaccaria at 5% incubated for 60 secs prior to inoculation measured after 6 weeks in green house conditions by non-isotopic molecular hybridisation assay
# In short: (§1)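 Infected leaves ground in 30 mM phosphate buffer pH 7.0 with 0.5% PVP (1 g/5 ml) and clarified. Sap mixed 1:1 with chemical solution for 60 s; listed concentrations are final, after extract dilution. Buffer-only sap served as control. Treated sap rub-inoculated with carborundum onto three S. vaccaria cv. 'Pink Beauty' plants. Plants held in a greenhouse up to 6 weeks; infection scored by non-isotopic hybridisation.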
# [2] = system: Carnation mottle virus; assay: Antiviral activity against Carnation mottle virus infected compound-treated sap in Saponaria vaccaria at 5% incubated for 60 secs prior to inoculation measured after 6 weeks in green house conditions by non-isotopic molecular hybridisation assay; in short: as §1
# [3] = system: Carnation vein mottle virus; assay: Antiviral activity against Carnation vein mottle virus infected compound-treated sap in Saponaria vaccaria at 5% incubated for 60 secs prior to inoculation measured after 6 weeks in green house conditions by non-isotopic molecular hybridisation assay; in short: as §1
# [4] = system: Carnation ringspot virus; assay: Antiviral activity against Carnation ringspot virus infected compound-treated sap in Saponaria vaccaria at 5% incubated for 60 secs prior to inoculation measured after 6 weeks in green house conditions by non-isotopic molecular hybridisation assay; in short: as §1
# [5] = system: Carnation etched ring virus; assay: Antiviral activity against Carnation etched ring virus infected compound-treated sap in Saponaria vaccaria at 5% incubated for 60 secs prior to inoculation measured after 6 weeks in green house conditions by non-isotopic molecular hybridisation assay; in short: as §1
# [6] = system: Carnation Italian ringspot virus; assay: Antiviral activity against Carnation Italian ringspot virus infected as compound-treated sap in Saponaria vaccaria at 5% incubated for 60 secs prior to inoculation measured after 6 weeks in green house conditions by non-isotopic molecular hybridisation assay; in short: as §1
# [7] = system: Carnation latent virus; assay: Antiviral activity against Carnation latent virus infected compound-treated sap in Saponaria vaccaria at 7% incubated for 60 secs prior to inoculation measured after 6 weeks in green house conditions by non-isotopic molecular hybridisation assay; in short: as §1
# [8] = system: Carnation ringspot virus; assay: Antiviral activity against Carnation ringspot virus infected compound-treated sap in Saponaria vaccaria at 7% incubated for 60 secs prior to inoculation measured after 6 weeks in green house conditions by non-isotopic molecular hybridisation assay; in short: as §1
# [9] = system: Carnation vein mottle virus; assay: Antiviral activity against Carnation vein mottle virus infected compound-treated sap in Saponaria vaccaria at 7% incubated for 60 secs prior to inoculation measured after 6 weeks in green house conditions by non-isotopic molecular hybridisation assay; in short: as §1
# [10] = system: Carnation etched ring virus; assay: Antiviral activity against Carnation etched ring virus infected compound-treated sap in Saponaria vaccaria at 7% incubated for 60 secs prior to inoculation measured after 6 weeks in green house conditions by non-isotopic molecular hybridisation assay; in short: as §1
# [11] = system: Carnation latent virus; assay: Antiviral activity against Carnation latent virus infected compound-treated sap in Saponaria vaccaria at 3% incubated for 60 secs prior to inoculation measured after 6 weeks in green house conditions by non-isotopic molecular hybridisation assay; in short: as §1
# [12] = system: Carnation etched ring virus; assay: Antiviral activity against Carnation etched ring virus infected compound-treated sap in Saponaria vaccaria at 3% incubated for 60 secs prior to inoculation measured after 6 weeks in green house conditions by non-isotopic molecular hybridisation assay; in short: as §1
# [13] = system: Carnation ringspot virus; assay: Antiviral activity against Carnation ringspot virus infected compound-treated sap in Saponaria vaccaria at 3% incubated for 60 secs prior to inoculation measured after 6 weeks in green house conditions by non-isotopic molecular hybridisation assay; in short: as §1
# [14] = system: Carnation Italian ringspot virus; assay: Antiviral activity against Carnation Italian ringspot virus infected as compound-treated sap in Saponaria vaccaria at 3% incubated for 60 secs prior to inoculation measured after 6 weeks in green house conditions by non-isotopic molecular hybridisation assay; in short: as §1
# [15] = system: Carnation mottle virus; assay: Antiviral activity against Carnation mottle virus infected compound-treated sap in Saponaria vaccaria at 3% incubated for 60 secs prior to inoculation measured after 6 weeks in green house conditions by non-isotopic molecular hybridisation assay; in short: as §1
# [16] = system: Carnation vein mottle virus; assay: Antiviral activity against Carnation vein mottle virus infected compound-treated sap in Saponaria vaccaria at 3% incubated for 60 secs prior to inoculation measured after 6 weeks in green house conditions by non-isotopic molecular hybridisation assay; in short: as §1
# [17] = system: Carnation Italian ringspot virus; assay: Antiviral activity against Carnation Italian ringspot virus infected compound-treated sap in Saponaria vaccaria at 7% incubated for 60 secs prior to inoculation measured after 6 weeks in green house conditions by non-isotopic molecular hybridisation assay; in short: as §1
# [18] = system: Carnation mottle virus; assay: Antiviral activity against Carnation mottle virus infected compound-treated sap in Saponaria vaccaria at 7% incubated for 60 secs prior to inoculation measured after 6 weeks in green house conditions by non-isotopic molecular hybridisation assay; in short: as §1
Compound,Activity [1],Activity [2],Activity [3],Activity [4],Activity [5],Activity [6],Activity [7],Activity [8],Activity [9],Activity [10],Activity [11],Activity [12],Activity [13],Activity [14],Activity [15],Activity [16],Activity [17],Activity [18]
O=P([O-])([O-])O.[Na+].[Na+],inactive,inactive,Active,inactive,inactive,inactive,–,–,–,–,–,–,–,–,–,–,–,–
OCl,Active,inactive,Active,inactive,Active,Active,Active,Active,Active,Active,Active,Active,inactive,inactive,inactive,Active,Active,Active

# Source: ChEMBL document CHEMBL3046809, “Plant tissue distribution and chemical inactivation of six carnation viruses” (Crop Prot, 2007)
